Test results as given in ChEMBL document CHEMBL2157993, “Urea-based inhibitors of Trypanosoma brucei methionyl-tRNA synthetase: selectivity and in vivo characterization” (J Med Chem, 2012).
The source made the active and inactive calls. The rule behind the calls is not given here.

Assays:
[1] = test system: Trypanosoma brucei; assay: Binding affinity to Trypanosoma brucei MetRS at 100 uM by thermal shift assay
In short: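 Thermal shift (ΔTm) read-out with T. brucei MetRS at 0.4 mg/ml and 5% DMSO; otherwise per an earlier protocol. The test agent was at the single concentration in the curator's line. Repeated three times independently.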

[2] = Permeability across MDCK2-MDR1 cells expressing MDR1 at 3 uM in absence of 2 uM P-gp inhibitor Elacridal by mass spectroscopy; format: ADME, cell-based, Canis lupus familiaris; conditions: dog, mdck-ii
In short: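 MDR1-MDCKII cells seeded on Transwell inserts and assayed 3 days later at 37°C in HBSS with glucose and HEPES. Monolayers preincubated about 30 min with or without 2 μM elacridar, then given compound at 3 μM final (apical). After 60 min shaking, both chambers were sampled for MS. Integrity checked by Lucifer Yellow and TEER. Triplicate. Papp(A-B) and AQ calculated.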

[3] = Drug level in Swiss Webster mouse brain at 5 mg/kg, ip after 60 mins by MS/MS method; format: ADME, organism-based; design: dose 5 mg/kg, route intraperitoneal; conditions: read-out: Drug uptake
In short: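 Female Swiss Webster mice, 6-8 weeks old, three per compound, given 5 mg/kg IP in 5% DMSO/3% EtOH/7% Tween 80 saline. Killed at 1 h. Plasma and homogenised brain extracted with acetonitrile containing an extraction standard, with spiked blank brains used for standardisation. Quantified by LC-MS/MS.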

[4] = molecular target: ATP-dependent translocase ABCB1 (Homo sapiens, UniProt P08183); assay: Binding affinity to MDR1 expressed in MDCK2 cells assessed as absorptive quotient at 3 uM in absence of 2 uM by mass spectroscopy; format: ADME, cell-based; conditions: dog, mdck-ii
In short: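 Monolayers preincubated about 30 min with or without 2 μM elacridar, then given compound at 3 μM final (apical). After 60 min shaking, both chambers were sampled for MS. Integrity checked by Lucifer Yellow and TEER. Triplicate. Papp(A-B) and AQ calculated.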

[5] = test system: Trypanosoma brucei; assay: Inhibition of protein synthesis in Trypanosoma brucei assessed as reduction in [3H]L-histidine incorporation into proteins incubated for 4 hrs by scintillation counting; format: functional, organism-based
[6] = Selectivity index, ratio of EC50 for human CRL8155 cells to EC50 for Trypanosoma brucei brucei 427; format: toxicity; conditions: read-out: Ratio EC50
[7] = Selectivity index, ratio of EC50 for human HepG2 cells to EC50 for Trypanosoma brucei brucei 427; format: toxicity, cell-based; conditions: read-out: Ratio EC50
[8] = Inhibition of Trypanosoma brucei MetRS aminoacylation activity assessed as reduction in [3H]methionine incorporation into Escherichia coli tRNA pre-incubated for 15 mins before tRNA addition and measured after 120 mins by scintillation counting
In short: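 Recombinant enzyme at 10 nM, preincubated 15 min with 12-point two-fold inhibitor dilutions in 25 mM HEPES pH 7.9, 10 mM MgCl2, 50 mM KCl, spermine, BSA, DTT, 1% DMSO and pyrophosphatase. Reaction started with 400 μg/mL E. coli tRNA, 0.1 mM ATP and 250 nM [3H]methionine, run 120 min at room temperature. TCA-precipitated and filtered for scintillation counting. Quadruplicate, with IC50 by sigmoidal fit.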

[9] = Selectivity ratio of IC50 for human MetRS to IC50 for Trypanosoma brucei MetRS
In short: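 Ratio of the human mitochondrial MetRS IC50 to the T. brucei MetRS IC50, each from a [3H]methionine aminoacylation assay.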

[10] = test system: Trypanosoma brucei brucei; assay: Growth inhibition of Trypanosoma brucei brucei 427 blood stream forms after 48 hrs by alamar blue assay; format: functional, organism-based; conditions: Trypanosoma brucei, 427, 48 h
In short: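 Strain 427 bloodstream forms cultured in HMI-9 with 10% FBS at 37°C, 5% CO2. Triplicate wells seeded at 5×10^4 trypomastigotes with serial compound dilutions from 20 mM DMSO stocks. AlamarBlue read-out at 48 h, with pentamidine as the positive control.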

[11] = test system: HepG2; assay: Cytotoxicity against human HepG2 cells incubated for 48 hrs by alamar blue assay; format: cell-based; conditions: HepG2, 48 h
In short: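 […] cells in RPMI or HepG2 cells in DMEM/F-12, each with 10% serum, seeded at 5×10^3 per well. Exposed to serial compound dilutions for 48 h.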

Chain of ATP-dependent translocase ABCB1 (P08183 whole entry): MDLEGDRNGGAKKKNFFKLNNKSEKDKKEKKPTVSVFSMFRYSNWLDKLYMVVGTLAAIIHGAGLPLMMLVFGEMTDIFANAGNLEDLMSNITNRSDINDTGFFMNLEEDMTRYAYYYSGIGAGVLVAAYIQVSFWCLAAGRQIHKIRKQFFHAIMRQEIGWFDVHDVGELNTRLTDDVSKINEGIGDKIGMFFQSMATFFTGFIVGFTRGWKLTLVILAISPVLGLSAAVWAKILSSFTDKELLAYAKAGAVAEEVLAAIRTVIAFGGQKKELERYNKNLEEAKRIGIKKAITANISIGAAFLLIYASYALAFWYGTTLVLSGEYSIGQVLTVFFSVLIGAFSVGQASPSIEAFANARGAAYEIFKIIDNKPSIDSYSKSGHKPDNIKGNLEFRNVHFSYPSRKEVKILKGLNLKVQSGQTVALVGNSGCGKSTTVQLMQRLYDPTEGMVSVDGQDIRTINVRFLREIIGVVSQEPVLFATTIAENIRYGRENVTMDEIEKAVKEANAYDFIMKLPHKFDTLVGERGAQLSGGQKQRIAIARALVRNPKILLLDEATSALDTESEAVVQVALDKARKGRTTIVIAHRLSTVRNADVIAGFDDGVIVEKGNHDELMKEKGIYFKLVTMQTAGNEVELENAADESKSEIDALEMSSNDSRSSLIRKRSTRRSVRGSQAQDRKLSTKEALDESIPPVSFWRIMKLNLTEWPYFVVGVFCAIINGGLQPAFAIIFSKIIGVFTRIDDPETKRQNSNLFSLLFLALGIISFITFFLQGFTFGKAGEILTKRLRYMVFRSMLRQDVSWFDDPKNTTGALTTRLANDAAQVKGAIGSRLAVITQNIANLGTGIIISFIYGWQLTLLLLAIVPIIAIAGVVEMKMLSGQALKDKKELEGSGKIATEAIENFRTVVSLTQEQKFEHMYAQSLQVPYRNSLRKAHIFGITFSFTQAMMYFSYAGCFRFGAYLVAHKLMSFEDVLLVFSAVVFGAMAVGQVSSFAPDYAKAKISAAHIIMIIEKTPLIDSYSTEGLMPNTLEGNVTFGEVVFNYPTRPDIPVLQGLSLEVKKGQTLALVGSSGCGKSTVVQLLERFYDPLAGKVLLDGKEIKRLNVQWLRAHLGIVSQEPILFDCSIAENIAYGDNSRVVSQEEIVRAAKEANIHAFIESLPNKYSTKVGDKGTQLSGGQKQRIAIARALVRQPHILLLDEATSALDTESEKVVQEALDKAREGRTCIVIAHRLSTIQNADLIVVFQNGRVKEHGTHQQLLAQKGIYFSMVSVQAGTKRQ

SMILES: COc1cccc(CNCCCNC(=O)Nc2ccccc2)c1
- ΔTm [1]: 4.7 °C

SMILES: Nc1cccc(NC(=O)NCCCNCc2cc(Cl)cc(Cl)c2)c1
- ΔTm [1]: 4.3 °C

SMILES: CCOc1ccc(CNCCCNC(=O)Nc2ccccc2)cc1
- ΔTm [1]: 0.5 °C

SMILES: O=C(NCCCNCc1ccc(Cl)cc1)Nc1ccccc1
- ΔTm [1]: 2.5 °C

SMILES: Oc1cc(NCCCNCc2cc(Cl)cc(Cl)c2)nc2ccccc12
- Papp [2]: 2.9 ×10⁻⁶ cm/s
- concentration at 1 h [3]: < 3 nM
- AQ [4]: 0.36
- inhibition [5]: Dose-dependent effect
- selectivity ratio [6]: 27
- selectivity ratio [7]: 27

SMILES: O=C(NCCCNCc1cc(Cl)cc(Cl)c1)Nc1cccnc1
- ΔTm [1]: 7.1 °C

SMILES: O=C(NCCCNCc1cc(Cl)cc(Cl)c1)Nc1cccc(F)c1
- ΔTm [1]: 7.7 °C
- IC50 [8]: 110 nM
- Ratio IC50 [9]: 39
- EC50 [10]: 757 nM
- EC50 [11]: 17900 nM

SMILES: CC(C)NCC(O)COc1cccc2ccccc12 (stereo not given) [PROPRANOLOL]
- AQ [4]: < 0.5

SMILES: O=C(NCCCNCc1ccccc1Cl)Nc1ccccc1
- ΔTm [1]: 1.9 °C

SMILES: O=C(NCCCNCc1cccc(Cl)c1)Nc1ccccc1
- ΔTm [1]: 5.5 °C

SMILES: NCCCC(N)(C(=O)O)C(F)F (stereo not given)
- inhibition [5]: inactive

SMILES: CCOc1cccc(CNCCCNC(=O)Nc2ccccc2)c1
- ΔTm [1]: 2.7 °C

SMILES: O=C(NCCCNCc1cc(Cl)cc(Cl)c1)Nc1cccc(Cl)c1
- ΔTm [1]: 5.2 °C

SMILES: O=C(NCCCNCc1cc(Cl)cc(Cl)c1)Nc1ccccc1O
- ΔTm [1]: 8.4 °C
- IC50 [8]: 39 nM
- Ratio IC50 [9]: 95
- EC50 [10]: 210 nM
- EC50 [11]: > 20000 nM

SMILES: COc1ccc(CNCCCNC(=O)Nc2ccccc2)cc1
- ΔTm [1]: 1.1 °C

SMILES: C[C@@H]1C[C@@H]([C@H](O)CC2CC(=O)NC(=O)C2)C(=O)[C@@H](C)C1
- inhibition [5]: Dose-dependent effect

SMILES: O=C(NCCCNCc1cc(Cl)cc(Cl)c1)Nc1ccc(O)cc1
- ΔTm [1]: 5.8 °C
